Experimental data from ChEMBL document CHEMBL5154635, “Expedited Approach toward the Rational Design of Noncovalent SARS-CoV-2 Main Protease Inhibitors” (J Med Chem, 2022).

Tests used:
[1] = Cytotoxicity against African green monkey Vero E6 cells assessed as cell viability incubated for 5 days by neutral red uptake based microplate reader method; type: toxicity, Vero C1008; settings: chlorocebus sabaeus, time 5 day
Procedure, shortened: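 Vero E6 cells seeded and grown for 24 h, then washed. Serial compound dilutions added in serum-free medium for 5 days at 37 °C. Neutral red (40 μg/mL) taken up for 2–4 h, with absorbance read at 540 nm. CC50 from variable-slope dose-response fit.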

SARS-CoV-2 = assay: Antiviral activity against SARS-Cov-2 USA-WA1/2020 isolate infected in African green monkey Vero E6 cells measured after 48 hrs of postinfection by immunofluorescence assay; type: functional, organism-based; settings: Severe acute respiratory syndrome coronavirus 2, USA-WA1/2020, Vero C1008, 48 h
[2] = Selectivity Index, ratio of CC50 for african green monkey vero E6 cells to EC50 for antiviral activity against SARS-Cov-2 USA-WA1/2020 isolate infected in African green monkey Vero E6 cells; type: toxicity, Vero C1008; settings: read-out: Ratio CC50/EC50
[3] = target: T1, Replicase polyprotein 1ab (Severe acute respiratory syndrome coronavirus 2, UniProt P0DTD1); assay: Non-covalent inhibition of SARS-Cov-2 -Mpro incubated for 30 mins using FRET substrate measured for 1 hr by FRET-based enzymatic assay
[4] = Covalent inhibition of MERS-CoV -Mpro incubated for 30 mins using FRET substrate measured for 1 hr by FRET-based enzymatic assay; parameters: species or system Middle East respiratory syndrome-related coronavirus
[5] = Covalent inhibition of HCoV-OC43 -Mpro incubated for 30 mins using FRET substrate measured for 1 hr by FRET-based enzymatic assay; parameters: species or system unidentified human coronavirus
[6] = Covalent inhibition of Enterovirus-A17 3Cpro incubated for 30 mins using FRET substrate measured for 1 hr by FRET-based enzymatic assay
Procedure, shortened: (§1)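 Reaction started with the corresponding peptide FRET substrate (final 10 μM) and read at ex 360/em 460 nm at 30 °C for 1 h. Initial velocity taken by linear regression over the first 15 min.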

[7] = Covalent inhibition of Enterovirus-D68 3Cpro incubated for 30 mins using FRET substrate measured for 1 hr by FRET-based enzymatic assay; procedure, shortened: as §1
[8] = Covalent inhibition of Enterovirus-A17 2Apro incubated for 30 mins using FRET substrate measured for 1 hr by FRET-based enzymatic assay; procedure, shortened: as §1
[9] = Covalent inhibition of Enterovirus-D68 2Apro incubated for 30 mins using FRET substrate measured for 1 hr by FRET-based enzymatic assay; procedure, shortened: as §1
[10] = target: T2, Calpain-1 catalytic subunit (Homo sapiens, UniProt P07384); assay: Covalent inhibition of Calpain 1 (unknown origin) incubated for 1 hr by FRET-based enzymatic assay
T2 sequence (P07384 whole entry): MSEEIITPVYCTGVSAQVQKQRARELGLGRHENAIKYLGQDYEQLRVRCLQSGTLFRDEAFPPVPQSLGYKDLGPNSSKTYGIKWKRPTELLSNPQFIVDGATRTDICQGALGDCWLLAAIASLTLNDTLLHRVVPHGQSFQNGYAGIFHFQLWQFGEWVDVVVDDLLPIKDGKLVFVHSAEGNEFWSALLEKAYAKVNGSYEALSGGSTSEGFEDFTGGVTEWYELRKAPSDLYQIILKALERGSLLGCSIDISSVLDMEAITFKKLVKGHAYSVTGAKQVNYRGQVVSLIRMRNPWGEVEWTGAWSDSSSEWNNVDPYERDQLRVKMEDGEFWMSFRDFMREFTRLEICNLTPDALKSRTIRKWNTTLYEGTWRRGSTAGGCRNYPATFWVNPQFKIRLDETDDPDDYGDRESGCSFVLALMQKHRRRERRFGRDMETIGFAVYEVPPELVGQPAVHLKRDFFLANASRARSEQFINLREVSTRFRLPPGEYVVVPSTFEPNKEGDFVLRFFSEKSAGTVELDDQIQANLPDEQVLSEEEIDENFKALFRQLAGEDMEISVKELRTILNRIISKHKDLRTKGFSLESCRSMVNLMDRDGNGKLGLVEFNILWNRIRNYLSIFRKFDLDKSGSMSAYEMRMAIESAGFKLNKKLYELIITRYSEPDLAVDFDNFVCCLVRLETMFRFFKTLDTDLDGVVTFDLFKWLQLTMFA
Procedure, shortened: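 Calpain 1 in buffer of 50 mM HEPES, 50 mM NaCl, 10 mM DTT and 5 mM CaCl2 (pH 7.5), with test compound at serial concentrations. The reaction is started with N-succinyl-Leu-Leu-Val-Tyr-AMC (4 mM stock). Fluorescence (ex 360, em 460 nm) is read for 1 h at 30 °C.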

Procathepsin L [11] = target: T3, Procathepsin L (Homo sapiens, UniProt P07711); assay: Covalent inhibition of Cathepsin L (unknown origin) incubated for 30 mins using FRET substrate measured for 1 hr by FRET-based enzymatic assay
T3 sequence (P07711 whole entry): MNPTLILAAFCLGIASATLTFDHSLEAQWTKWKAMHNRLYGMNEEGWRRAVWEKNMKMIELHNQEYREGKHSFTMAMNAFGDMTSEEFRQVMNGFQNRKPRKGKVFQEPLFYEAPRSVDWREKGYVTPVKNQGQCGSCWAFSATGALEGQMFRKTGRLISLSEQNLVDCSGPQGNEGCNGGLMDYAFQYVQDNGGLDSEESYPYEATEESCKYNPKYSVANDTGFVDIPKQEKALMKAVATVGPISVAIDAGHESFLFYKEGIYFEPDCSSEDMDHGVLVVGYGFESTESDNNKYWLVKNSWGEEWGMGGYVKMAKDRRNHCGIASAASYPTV

[12] = Covalent inhibition of SARS-Cov -Mpro incubated for 30 mins using FRET substrate measured for 1 hr by FRET-based enzymatic assay; parameters: species or system Severe acute respiratory syndrome-related coronavirus
[13] = Non-covalent inhibition of SARS-Cov -Mpro incubated for 30 mins using FRET substrate measured for 1 hr by FRET-based enzymatic assay; parameters: species or system Severe acute respiratory syndrome-related coronavirus
[14] = target: T1, Replicase polyprotein 1ab; assay: Non-covalent inhibition of SARS-Cov-2 PLpro incubated for 30 mins using FRET substrate measured for 1 hr by FRET-based enzymatic assay
[15] = target: T2, Calpain-1 catalytic subunit; assay: Non-covalent inhibition of Calpain 1 (unknown origin) incubated for 1 hr by FRET-based enzymatic assay
Procedure, shortened: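 Calpain 1 in 50 mM HEPES, 50 mM NaCl, 10 mM DTT, 5 mM CaCl2, pH 7.5. Reaction started with N-succinyl-Leu-Leu-Val-Tyr-AMC (4 mM stock).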

Procathepsin L [16] = target: T3, Procathepsin L; assay: Non-covalent inhibition of Cathepsin L (unknown origin) incubated for 30 mins using FRET substrate measured for 1 hr by FRET-based enzymatic assay
Procedure, shortened: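 Cathepsin L activated for 30 min at 30 °C in 20 mM sodium acetate, 1 mM EDTA, 5 mM DTT, pH 5.5. 300 pM enzyme preincubated with compound for 30 min at 30 °C.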

[17] = target: T1, Replicase polyprotein 1ab; assay: Stabilization in SARS-CoV-2 MPro assessed as binding constant incubated for 30 mins in presence of DTT by thermal shift binding assay
Procedure, shortened: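 3 μM SARS-CoV-2 Mpro in Mpro reaction buffer with 4 mM DTT, incubated with varying compound concentrations for 30 min at 30 °C. SYPRO orange added and melt run from 20 to 90 °C at 0.05 °C/s. Tm plotted against concentration and fitted to one-site binding to give apparent Kd.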

SMILES	CC50 at 120 h [1]	IC50 [3]	other results
C[C@H](NC(=O)C(c1cccnc1)N(C(=O)c1ccco1)c1ccc(-c2ccccn2)cc1)c1ccccc1 (some centres undefined)	236 µM		
C[C@H](NC(=O)C(c1cccnc1)N(C(=O)c1ccno1)c1ccc(C2CCCCC2)cc1)c1ccccc1 (some centres undefined)	17.5 µM		
C[C@H](NC(=O)C(c1cccnc1)N(C(=O)c1ccco1)c1ccc(-n2cccc2)cc1)c1ccccc1 (some centres undefined)	> 200 µM		EC50 (SARS-CoV-2): 1.73 µM; selectivity ratio [2]: > 116
O=C(NCCCc1ccccc1)C(c1cccnc1)N(C(=O)c1ccco1)c1ccc(-c2ccccc2)cc1 (centres undefined)	> 200 µM		EC50 (SARS-CoV-2): 2.04 µM; selectivity ratio [2]: > 98
O=C(NC1CCCC1)C(c1cccnc1)N(C(=O)c1ccco1)c1ccc(-c2ccccc2)cc1 (centres undefined)	> 200 µM	4.1 µM	
C[C@H](NC(=O)C(c1cccnc1)N(C(=O)c1cnco1)c1ccc(-c2ccccc2)cc1)c1ccccc1 (some centres undefined)	67 µM		
CC(C)(C)CC(C)(C)NC(=O)C(c1cccnc1)N(C(=O)c1ccco1)c1ccc(-c2ccccc2)cc1 (centres undefined)	148 µM	2.14 µM	
O=C(NC1CC1)C(c1cccnc1)N(C(=O)c1ccco1)c1ccc(-c2ccccc2)cc1 (centres undefined)		12.1 µM	
C[C@H](NC(=O)C(c1cccnc1)N(C(=O)c1ccco1)c1ccc(-c2cccs2)cc1)c1ccccc1 (some centres undefined)	89.6 µM	0.56 µM	
CC(C)C[C@H](NC(=O)OCc1ccccc1)C(=O)N[C@@H](C[C@@H]1CCNC1=O)C(O)S(=O)(=O)O (some centres undefined)			EC50 (SARS-CoV-2): 1.51 µM; IC50 [4]: ≤ 0.16 µM; IC50 [5]: ≤ 0.16 µM; IC50 [6]: ≤ 0.16 µM; IC50 [7]: ≤ 0.16 µM; IC50 [8]: > 50 µM; IC50 [9]: > 50 µM; IC50 [10]: ≤ 0.074 µM; IC50 (Procathepsin L [11]): ≤ 0.074 µM; IC50 [12]: ≤ 0.16 µM
CC(C)(C)NC(=O)C(c1cnccn1)N(C(=O)c1ccco1)c1ccc(C(C)(C)C)cc1 (centres undefined)	138 µM		
C[C@H](NC(=O)C(c1cccnc1)N(C(=O)c1ccco1)c1ccc(-c2ccco2)cc1)c1ccccc1 (some centres undefined)	56.4 µM		
O=C(NCC(c1ccccc1)c1ccccc1)C(c1cccnc1)N(C(=O)c1ccco1)c1ccc(-c2ccccc2)cc1 (centres undefined)	> 200 µM		
O=C(NC1CCCCC1)C(c1cccnc1)N(C(=O)c1ccco1)c1ccc(-c2ccccc2)cc1 (centres undefined)	53.5 µM		
C[C@H](NC(=O)C(c1cnccn1)N(C(=O)c1c[nH]cn1)c1ccc(-c2ccccc2)cc1)c1ccccc1 (some centres undefined)	148 µM		EC50 (SARS-CoV-2): 4.54 µM; selectivity ratio [2]: 32.6
C[C@H](NC(=O)C(c1cccnc1)N(C(=O)c1ccno1)c1ccc(-c2ccccc2)cc1)c1ccccc1 (some centres undefined)	> 200 µM		

SMILES	CC50 at 120 h [1]	IC50 [3]	other results
C[C@H](NC(=O)C(c1cnccn1)N(C(=O)c1ccco1)c1ccc(-c2ccccc2)cc1)c1ccccc1 (some centres undefined)	> 200 µM		EC50 (SARS-CoV-2): 0.82 µM; selectivity ratio [2]: > 244
CC(C)(C)NC(=O)C(c1cccnc1)N(C(=O)c1ccco1)c1ccc(C(C)(C)C)cc1 (centres undefined)	> 125 µM		EC50 (SARS-CoV-2): > 20 µM
C[C@H](NC(=O)C(c1cccnc1)N(C(=O)c1ccco1)c1ccc([Si](C)(C)C)cc1)c1ccccc1 (some centres undefined)	19.4 µM		
CC(C)(C)c1ccc(N(C(=O)c2ccco2)C(C(=O)NC2CCCCC2)c2cccnc2)cc1 (centres undefined)	18.2 µM	2.39 µM	
Cc1ccc(S(=O)(=O)CNC(=O)C(c2cccnc2)N(C(=O)c2ccco2)c2ccc(C(C)(C)C)cc2)cc1 (centres undefined)		> 20 µM	
C[C@H](NC(=O)C(c1cccnc1)N(C(=O)c1ccco1)c1ccc(-c2ccccc2)cc1)c1ccccc1 (some centres undefined)	> 200 µM	0.66 µM	EC50 (SARS-CoV-2): 1.61 µM
CC(C)(C)c1ccc(N(C(=O)c2ccco2)C(C(=O)NC2CC2)c2cccnc2)cc1 (centres undefined)	52.8 µM		
CC(C)(C)NC(=O)C(c1cncnc1)N(C(=O)c1ccco1)c1ccc(C(C)(C)C)cc1 (centres undefined)		> 20 µM	
C[C@H](NC(=O)[C@H](c1cccnc1)N(C(=O)c1ccco1)c1ccc(-c2ccccc2)cc1)c1ccccc1		> 20 µM	
C[C@H](NC(=O)C(c1cccnc1)N(C(=O)c1c[nH]cn1)c1ccc(-c2ccccc2)cc1)c1ccccc1 (some centres undefined)	129 µM		EC50 (SARS-CoV-2): 13.1 µM; selectivity ratio [2]: 9.9
C[C@H](NC(=O)[C@@H](c1cccnc1)N(C(=O)c1ccco1)c1ccc(-c2ccccc2)cc1)c1ccccc1	> 100 µM	0.2 µM	IC50 [13]: 0.27 µM; IC50 [14]: > 60 µM; IC50 [15]: 6 µM; IC50 (Procathepsin L [16]): 10.5 µM; Kd [17]: 9.43 µM
CC(C)(C)NC(=O)C(c1c[nH]cn1)N(C(=O)c1ccco1)c1ccc(C(C)(C)C)cc1 (centres undefined)		> 20 µM	
CC(C)(C)CC(C)(C)NC(=O)C(c1cccnc1)N(C(=O)c1ccco1)c1ccc(C(C)(C)C)cc1 (centres undefined)		> 20 µM	
C[C@H](NC(=O)C(c1cccnc1)N(C(=O)c1ccco1)c1ccc(C2CCCCC2)cc1)c1ccccc1 (some centres undefined)	9.61 µM		
Cc1cccc(C)c1NC(=O)C(c1cccnc1)N(C(=O)c1ccco1)c1ccc(C(C)(C)C)cc1 (centres undefined)		> 20 µM	
CC(C)(C)c1ccc(N(C(=O)c2ccco2)C(C(=O)NC2CCCC2)c2cccnc2)cc1 (centres undefined)	101 µM		
